Test results published in ChEMBL document CHEMBL1121371, “Antihypertensive 5,6-diarylpyridazin-3-ones” (1980).

What was measured:
[1] = system: Rattus norvegicus; assay: Antihypertensive activity in spontaneously hypertensive rats was measured as average blood pressure at 100 mg/kg, p.o. after 4 hours of postdose-2; assay type: functional; settings: route oral
In short: (§1)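 Spontaneously hypertensive rats aged 12 to 16 weeks, in groups of five with systolic pressure of 170 mmHg or more. Oral dosing as a solution or suspension in 0.25% methylcellulose, 5 mL/kg, with a vehicle control group. Tail-cuff systolic pressure was read predose and 4 and 24 h after each of two doses. Values were compared with predose by Student's t test.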

[2] = system: Rattus norvegicus; assay: Antihypertensive activity in spontaneously hypertensive rats was measured as average blood pressure at 100 mg/kg, p.o. before predose; assay type: functional; settings: route oral; in short: as §1
[3] = system: Rattus norvegicus; assay: Antihypertensive activity in spontaneously hypertensive rats was measured as average blood pressure at 100 mg/kg, p.o. after 4 hours of postdose-1.; assay type: functional; settings: route oral; in short: as §1
[4] = system: Rattus norvegicus; assay: Antihypertensive activity in spontaneously hypertensive rats was measured as average blood pressure at 100 mg/kg, po after 24 hours of postdose-2; assay type: functional; in short: as §1
[5] = system: Rattus norvegicus; assay: Antihypertensive activity in spontaneously hypertensive rats was measured as average blood pressure at 100 mg/kg, p.o. after 24 hours of postdose-1.; assay type: functional; settings: route oral; in short: as §1
[6] = system: Rattus norvegicus; assay: Antihypertensive activity in spontaneously hypertensive rats was measured as increase in heart rate at 100 mg/kg peroral dose; (+)=increased heart rate; assay type: functional, organism-based; parameters: dose 100 mg/kg
[7] = system: Rattus norvegicus; assay: Antihypertensive activity in spontaneously hypertensive rats was measured as average blood pressure at 100 mg/kg, p.o. after 4 hours of postdose-1; assay type: functional; settings: route oral; in short: as §1
[8] = system: Rattus norvegicus; assay: Antihypertensive activity in spontaneously hypertensive rats was measured as increase in heart rate at 100 mg/kg peroral dose; (+)=Increased heart rate; assay type: functional, organism-based; parameters: dose 100 mg/kg
[9] = system: Rattus norvegicus; assay: Antihypertensive activity in spontaneously hypertensive rats, measured as average blood pressure at 100 mg/kg, p.o. before predose; No significant lowering of blood pressure; assay type: functional, organism-based; parameters: dose 100 mg/kg
[10] = system: Rattus norvegicus; assay: Antihypertensive activity in spontaneously hypertensive rats was measured as average blood pressure at 25 mg/kg, p.o. after 4 hours of postdose-2; assay type: functional; settings: route oral; in short: as §1
[11] = system: Rattus norvegicus; assay: Antihypertensive activity in spontaneously hypertensive rats was measured as average blood pressure at 25 mg/kg, p.o. after 24 hours of postdose-2; assay type: functional; settings: route oral; in short: as §1
[12] = system: Rattus norvegicus; assay: Antihypertensive activity in spontaneously hypertensive rats was measured as average blood pressure at 25 mg/kg, p.o. after 24 hours of postdose-1; assay type: functional; settings: route oral; in short: as §1
[13] = system: Rattus norvegicus; assay: Antihypertensive activity in spontaneously hypertensive rats was measured as average blood pressure at 50 mg/kg, p.o. after 4 hours of postdose-2; assay type: functional; settings: route oral; in short: as §1
[14] = system: Rattus norvegicus; assay: Antihypertensive activity in spontaneously hypertensive rats was measured as average blood pressure at 25 mg/kg, p.o. before predose; assay type: functional; settings: route oral; in short: as §1
[15] = system: Rattus norvegicus; assay: Antihypertensive activity in spontaneously hypertensive rats was measured as average blood pressure at 25 mg/kg, po after 4 hours of postdose-1; assay type: functional; in short: as §1
[16] = system: Rattus norvegicus; assay: Antihypertensive activity in spontaneously hypertensive rats was measured as average blood pressure at 50 mg/kg, p.o. before predose; assay type: functional; settings: route oral; in short: as §1
[17] = system: Rattus norvegicus; assay: Antihypertensive activity in spontaneously hypertensive rats was measured as average blood pressure at 50 mg/kg, p.o. after 24 hours of postdose-2; assay type: functional; settings: route oral; in short: as §1
[18] = system: Rattus norvegicus; assay: Antihypertensive activity in spontaneously hypertensive rats was measured as average blood pressure at 50 mg/kg, p.o. after 4 hours of postdose-1; assay type: functional; settings: route oral; in short: as §1
[19] = system: Rattus norvegicus; assay: Antihypertensive activity in spontaneously hypertensive rats was measured as average blood pressure at 50 mg/kg, p.o. after 24 hours of postdose-1; assay type: functional; settings: route oral; in short: as §1

Question: Which results are given for `CC(=O)c1c(-c2ccc(Cl)cc2)c(-c2ccc(Cl)cc2)nn(CCN2CCCCC2)c1=O`?
Answer: BP [1]: 165 mmHg; BP [2]: 192 mmHg; BP [3]: 180 mmHg; BP [4]: 176 mmHg; BP [5]: 163 mmHg

Question: `CC(=O)c1c(-c2ccc(Cl)cc2)c(-c2ccc(Cl)cc2)nn(CCN(C)C)c1=O` was tested. Which Heart rate [6] did it give?
Answer: increased heart rate

Question: For `CC(C)NCCn1nc(-c2ccc(Cl)cc2)c(-c2ccc(Cl)cc2)c(C#N)c1=O.Cl`, which BP [1] is on record?
Answer: 209 mmHg

Question: What about the BP [2] of the same molecule?
Answer: 220 mmHg

Question: And the BP [3]?
Answer: 218 mmHg

Question: And the BP [4]?
Answer: 173 mmHg

Question: What about the BP [5] of the same molecule?
Answer: 206 mmHg

Question: For `CN(C)c1ccc(-c2c(-c3ccc(Cl)cc3)c(-c3ccc(Cl)cc3)nn(CCO)c2=O)cc1.Cl`, which BP [1] is on record?
Answer: 188 mmHg

Question: And the BP [7]?
Answer: 184 mmHg

Question: And the BP [2]?
Answer: 223 mmHg

Question: What about the Heart rate [8] of the same molecule?
Answer: Increased heart rate

Question: And the BP [4]?
Answer: 208 mmHg

Question: And the BP [5]?
Answer: 199 mmHg

Question: With `CCCC(=O)c1c(O)nnc(-c2ccc(Cl)cc2)c1-c1ccc(Cl)cc1` as the molecule, how does the BP [9] read?
Answer: Not significant

Question: `N#Cc1c(-c2ccc(Cl)cc2)c(-c2ccc(Cl)cc2)nn(CCCl)c1=O` was tested. Which BP [9] did it give?
Answer: Not significant

Question: Which BP [9] does the source give for `O=c1cc(-c2ccc(Cl)cc2)c(-c2ccc(Cl)cc2)nn1CCO` here?
Answer: Not significant

Question: `COc1ccccc1-c1c(O)nnc(-c2ccccc2)c1-c1ccccc1` was tested. Which BP [9] did it give?
Answer: Not significant

Question: Which BP [9] does the source give for `CC(=O)c1c(-c2ccc(Cl)cc2)c(-c2ccc(Cl)cc2)nn(CCI)c1=O` here?
Answer: Not significant

Question: For `CC(=O)c1c(-c2ccc(Cl)cc2)c(-c2ccc(Cl)cc2)nn(CCN2C(=O)c3ccccc3C2=O)c1=O`, which BP [9] is on record?
Answer: Not significant

Question: Which BP [9] does the source give for `N#Cc1c(-c2ccccc2Cl)c(-c2ccccc2Cl)nn(CCO)c1=O` here?
Answer: Not significant

Question: `CC(=O)c1c(-c2ccccc2)c(-c2ccccc2)nn(CCCC(=O)O)c1=O` was tested. Which BP [9] did it give?
Answer: Not significant

Question: Which BP [10] does the source give for `N=C(N)NCCN1CCCCCCC1` [GUANETHIDINE] here?
Answer: 163 mmHg

Question: And the BP [11]?
Answer: 183 mmHg

Question: What about the BP [12] of the same molecule?
Answer: 181 mmHg

Question: And the BP [13]?
Answer: 138 mmHg

Question: What about the BP [14] of the same molecule?
Answer: 194 mmHg

Question: What about the BP [15] of the same molecule?
Answer: 163 mmHg

Question: What about the BP [16] of the same molecule?
Answer: 187 mmHg

Question: What about the BP [17] of the same molecule?
Answer: 146 mmHg

Question: What about the BP [18] of the same molecule?
Answer: 154 mmHg

Question: And the BP [19]?
Answer: 166 mmHg

Question: `CC(=O)c1c(-c2ccc(Cl)cc2)c(-c2ccc(Cl)cc2)nn(CC(O)CNC(C)C)c1=O` (stereo not drawn) was tested. Which BP [9] did it give?
Answer: Not significant

Question: How did the BP [9] turn out when `CC(=O)c1c(-c2ccc(Cl)cc2)c(-c2ccc(Cl)cc2)nn(CCCCCCN2C(=O)c3ccccc3C2=O)c1=O` was run?
Answer: Not significant

Question: Which BP [9] does the source give for `COc1ccc(-c2nnc(O)c(C(C)=O)c2-c2ccc(OC)cc2)cc1` here?
Answer: Not significant
